Experimental data gathered from unrelated publications.
Lines come from different studies, so protocols differ.
HLA class I histocompatibility antigen, A alpha chain: HLA class I histocompatibility antigen, A alpha chain (Homo sapiens, UniProt P04439)
BACE1: Beta-secretase 1 (BACE1, Homo sapiens, UniProt P56817)

| Structure (SMILES) | target | observed | action | method | quantity | result |
| --- | --- | --- | --- | --- | --- | --- |
| CC[C@H](C)[C@H](NC(=O)[C@@H](N)CCCNC(=N)N)C(=O)N[C@@H](Cc1ccc(O)cc1)C(=O)NCC(=O)N1CCC[C@H]1C(=O)N1CCC[C@H]1C(=O)N[C@@H](Cc1c[nH]cn1)C(=O)N[C@@H](CCC(N)=O)C(=O)N[C@@H](Cc1ccccc1)C(=O)O | HLA class I histocompatibility antigen, A alpha chain | cell-free assay |  |  | IC50 | 376 nM |
| COc1cc(C(F)(F)F)c(OC)cc1C1CCCNC1 (stereo not shown) | 5-hydroxytryptamine receptor 2C (Htr2c, Mus musculus, UniProt P34968) | G protein activation | agonist | BRET | EC50 | 30.9 nM |
| CSCC[C@H](NC(=O)[C@@H](N)CCCCN)C(=O)N[C@@H](Cc1c[nH]c2ccccc12)C(=O)NCC(=O)N[C@@H](CCCCN)C(=O)N1CCC[C@H]1C(=O)N[C@@H](CCSC)C(=O)N[C@H](C(=O)N[C@@H](Cc1ccccc1)C(=O)O)[C@@H](C)O | HLA class I histocompatibility antigen, A alpha chain | cell-free assay |  |  | IC50 | 213 nM |
| C=CCOc1ccc(C(=O)/C=C/c2cccc(F)c2)c(OS(=O)(=O)c2ccc(F)cc2)c1I | BACE1 | enzyme activity | inhibitor | fluorescence | IC50 | 27800 nM |
| CCOC(=O)c1ccc(OC(=O)CCCCCN=C(N)N)cc1 | Transmembrane protease serine 6 (Homo sapiens, UniProt Q8IU80) | enzyme activity | inhibitor |  | IC50 | 412 nM |
| C=CCOc1ccc(C(=O)/C=C/c2ccc(OC)cc2)c(OS(=O)(=O)c2ccccc2[N+](=O)[O-])c1I | BACE1 | enzyme activity | inhibitor | fluorescence | IC50 | 23900 nM |
| CCCC[C@H](NC(C)=O)C(=O)N[C@H]1CC(=O)NCCCC[C@@H](C(=O)N2CCC[C@@H]2C(=O)N[C@@H](C(=O)N2CCC[C@@H]2C(N)=O)C(C)C)NC(=O)[C@H](Cc2c[nH]c3ccccc23)NC(=O)[C@H](CCCNC(=N)N)NC(=O)[C@@H](Cc2ccccc2)NC(=O)[C@@H]2CCCN2C1=O | Melanocortin receptor 3 (MC3R, Homo sapiens, UniProt P41968) | cAMP | agonist |  | EC50 | > 1000 nM |
| C=CCOc1ccc(C(=O)/C=C/c2ccc(OC)cc2)c(OS(=O)(=O)c2ccc(OC)cc2)c1I | BACE1 | enzyme activity | inhibitor | fluorescence | IC50 | 18200 nM |
| CSCC[C@H](NC(=O)[C@@H](N)CCCNC(=N)N)C(=O)N[C@@H](Cc1ccccc1)C(=O)NCC(=O)N1CCC[C@H]1C(=O)N[C@H](C(=O)N[C@@H](CCC(N)=O)C(=O)N[C@H](C(=O)N[C@@H](Cc1ccc(O)cc1)C(=O)O)[C@@H](C)O)C(C)C | HLA class I histocompatibility antigen, A alpha chain | cell-free assay |  |  | IC50 | 45 nM |
| COc1cc2c(cc1OC)CN(CCc1ccc(NC(=O)c3cccc4c(=O)c5cccc(OC)c5[nH]c34)cc1)CC2 | D(2) dopamine receptor (DRD2, Homo sapiens, UniProt P14416) | cell-free assay |  |  | Ki | 943 nM |
